Series [1] can be described thus: MTT cytotoxicity on HepaRG cells in HK-2/HepaRG co-culture. The conditions noted are these: human; for IC50 at 24 h / IC50 at 48 h: HepaRG cells in co-culture with HK-2 cells (IdMOC plates). It counts as cell-based. The procedure, abridged:
(§1)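 HK-2 (RPMI-1640) and HepaRG (William's E plus Tox supplement), passages 10–15, seeded together in IdMOC plates and allowed 4 h at 37 °C, 5% CO2. Test compound at several concentrations, DMSO ≤0.5% final, for 24 h and 48 h; MTT read-out. Triptolide positive control: 10 μmol/L for HK-2, 25 μmol/L for HepaRG. IC50 by nonlinear regression; mean ± SD. 48 h IC50 under 100 μM scored toxic.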

Series [2] can be described thus: MTT cytotoxicity on HK-2 cells in HK-2/HepaRG co-culture. It counts as cell-based. To be noted: human; for IC50 at 24 h / IC50 at 48 h: HK-2 cells in co-culture with HepaRG cells (IdMOC plates). The procedure, abridged: as §1
The subject of a further series is HepaRG cells. The series can be described thus: MTT cytotoxicity on HepaRG cells in HK-2/HepaRG co-culture. The series is classed as cell-based. To be noted: co-culture; for IC50: MTT; for effect on viability of HepaRG cells (in words): per Table 3. The procedure, abridged:
as §1

Series [3] deals with HK-2 cells. Description: MTT cytotoxicity on HK-2 cells in HK-2/HepaRG co-culture. It counts as cell-based. The conditions noted are these: co-culture; for IC50: MTT. The procedure, abridged: as §1
A summary of the method of series [4]:
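Liver call by software prediction over five injury markers (AlkPhos, GGT, LDH, SGOT, SGPT), positive when three are positive. Kidney call by a self-built QSAR classifier (accuracy 76.7%) giving positive/negative. In vitro, 48 h MTT IC50 under 100 μM in HK-2/HepaRG co-culture counted as toxic. Compounds flagged when either approach was positive.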

Series [5] concerns HK-2 cells. The series can be described thus: MTT cytotoxicity on HK-2 cells in single culture. The series is classed as cell-based. The conditions noted are these: Homo sapiens, HK-2, 24 h, read-out: IC50 HK-2 Single culture. The procedure, abridged: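 HK-2 cells (passages 10–15) in RPMI-1640 with 10% FBS at 37 °C, 5% CO2, cultured alone and exposed 24 h to a range of test compound concentrations, DMSO ≤0.5% final; vehicle control 0.5% DMSO. Viability by MTT; IC50 from nonlinear regression.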

For series [6] the following is noted: reported in the literature ref Wang et al., 2009; cited from earlier work.
[7] abbreviates: read-out: Hepatic cytotoxicity IC50 HepaRG 24 h, 24 h.
Where [8] appears, read: read-out: Hepatic cytotoxicity IC50 HepaRG 48 h, 48 h.
Where [9] appears, read: read-out: Renal cytotoxicity IC50 HK-2 24 h, 24 h.
Setting [10] is: read-out: Renal cytotoxicity IC50 HK-2 48 h, 48 h.

Like-named read-outs stand apart in the source and are kept apart here.

For orientation: IC50 means the concentration needed to halve the response being measured. In general, viability refers to the share of living cells, or the viability signal relative to a control. Low values mean a greater loss of cells, high ones better survival.

For `COc1c(O)c(C)cc2c1C(=O)c1c(ccc(O)c1O)C2=O` [No. 7, 1,2,7-trihydroxy-8-methoxy-6-methyl-9,10-anthraquinone], in series [1], the IC50 at 24 h was > 500 µM and the half-inhibitory concentration (IC50) at 48 h came out at 44.2 µM. Moreover, in series [2], the IC50 at 24 h was > 500 µM and the IC50 at 48 h is > 500 µM.

With `CC(=O)c1c(C)cc2cc(O)cc(O[C@@H]3O[C@H](CO)[C@@H](O)[C@H](O)[C@H]3O)c2c1O` [No. 25, 6-Hydroxymusizin-8-O-β-D-glucopyranoside], the half-maximal inhibitory concentration (IC50) in the series with HepaRG cells (setting [7]) is > 500 µM; in the series with HepaRG cells (setting [8]), 317 µM; in the series on HK-2 cells [3] (setting [9]) it was > 500 µM; in the series with HK-2 cells [3] (setting [10]) it was > 500 µM.

For the molecule `COc1c(O)cc2c(c1O)C(=O)c1c(cc(C)c(O)c1OC)C2=O` [No. 5, Aurantio-obtusin], the figures for the IC50 at 24 h in series [1] and in series [2] were 333 µM and > 500 µM, respectively. The concentration for half-maximal inhibition (IC50) at 48 h was determined as 75.5 µM in series [1] and 117 µM in series [2]. Further, the “effect on viability of HepaRG cells (in words)” value with HepaRG cells is reported as “decreased the viability of HepaRG cells”.

Take `CC(=O)OC[C@H]1O[C@@H](Oc2cc(O)cc3cc4oc(C)cc(=O)c4c(O)c23)[C@H](O)[C@@H](O)[C@@H]1O` [No. 24, Nor-rubrofusarin-6-O-β-D-(6’-O-acetyl)glucopyranoside]: the IC50 is > 500 µM in the series on HepaRG cells (setting [7]), 226 µM in the series with HepaRG cells (setting [8]), > 500 µM in the series with HK-2 cells [3] (setting [9]) and > 500 µM in the series on HK-2 cells [3] (setting [10]).

For the molecule `Cc1cc(O)c2c(c1)C(=O)c1cccc(O)c1C2=O` [No. 9, Chrysophanol], in series [1], the IC50 at 24 h is > 500 µM and the IC50 at 48 h was 170 µM. For the same molecule, in series [2], the IC50 at 24 h is > 500 µM and the half-inhibitory concentration (IC50) at 48 h stood at 93.9 µM.

Turning to 9-Dehydroxyeurotinone (EDG) [No. 21], the IC50 in the series with HepaRG cells (setting [7]) came to 448 µM; with HepaRG cells (setting [8]) it was 331 µM; in the series on HK-2 cells [3] (setting [9]), 380 µM; with HK-2 cells [3] (setting [10]) it was 111 µM.

As for `Cc1cc(O)c2c(c1)C(=O)c1cc(O)cc(O)c1C2=O` [No. 8, Emodin], the values for the half-inhibitory concentration (IC50) at 24 h in series [1] and in series [2] were 125 µM and 89 µM, respectively. In addition, the IC50 at 48 h in series [1] amounted to 31.9 µM; in series [2] it was 122 µM. Moreover, in the series with HepaRG cells, the “effect on viability of HepaRG cells (in words)” value is reported as “decreased the viability of HepaRG cells”. Moreover, the “both hepatotoxicity and nephrotoxicity (in words)” value in series [4] was “both hepatotoxicity and nephrotoxicity”. In addition, the half-maximal inhibitory concentration (IC50) in the series on HK-2 cells [5] was 140 µM.

With `COc1cc2c(c(O)c1OC)C(=O)c1c(cc(C)c(O)c1OC)C2=O` [No. 2, Obtusin], the half-maximal inhibitory concentration (IC50) with HepaRG cells (setting [7]) was determined as 298 µM; in the series with HepaRG cells (setting [8]), 81.2 µM; in the series on HK-2 cells [3] (setting [9]) it was 50.5 µM; in the series with HK-2 cells [3] (setting [10]), 57.8 µM. Besides, the “both hepatotoxicity and nephrotoxicity (in words)” value in series [4] was “both hepatotoxicity and nephrotoxicity”.

Turning to `O=C1c2cccc(O)c2C(=O)c2c(O)cc(CO)cc21` [No. 10, Aloe-emodin], the IC50 at 24 h in series [1] and in series [2] was > 500 µM each time. Also, the half-maximal inhibitory concentration (IC50) at 48 h is 96.2 µM in series [1] and 134 µM in series [2]. The “effect on viability of HepaRG cells (in words)” value with HepaRG cells is on record as “decreased the viability of HepaRG cells”. Also, the “nephrotoxicity in vivo (in words)” value in series [6] is given as “nephrotoxic”.

For the molecule `COc1cc(O)c2c(c1)C(=O)c1cc(C)cc(O)c1C2=O` [No. 12, Physcion], in series [1], the half-inhibitory concentration (IC50) at 24 h was > 500 µM and the IC50 at 48 h was found to be 73.6 µM. For the same molecule, in series [2], the 50% inhibitory concentration (IC50) at 24 h was > 500 µM and the IC50 at 48 h came to 196 µM.

With `COc1c(O[C@@H]2O[C@H](CO)[C@@H](O)[C@H](O)[C@H]2O)c(C)cc2c1C(=O)c1c(O)cccc1C2=O` [No. 16, Obtusifoline-2-O-β-D-glucoside], the IC50 with HepaRG cells (setting [7]) was found to be 108 µM; with HepaRG cells (setting [8]), 98.5 µM; in the series with HK-2 cells [3] (setting [9]), 270 µM; in the series on HK-2 cells [3] (setting [10]), 251 µM.

For `COc1cc2c(c(O)c1OC)C(=O)c1c(cc(C)c(O[C@@H]3O[C@H](CO)[C@@H](O)[C@H](O)[C@H]3O)c1OC)C2=O` [No. 18, Gluco-obtusin], the IC50 with HepaRG cells (setting [7]) was 178 µM; in the series with HepaRG cells (setting [8]), 125 µM; in the series on HK-2 cells [3] (setting [9]), 255 µM; with HK-2 cells [3] (setting [10]) it was > 500 µM.

With `Cc1cc2c(c(O)c1O)C(=O)c1c(O)cc(O)cc1C2=O` [No. 13, Alaternin (quinone)], the IC50 in the series on HepaRG cells (setting [7]), with HepaRG cells (setting [8]), in the series on HK-2 cells [3] (setting [9]) and in the series with HK-2 cells [3] (setting [10]) was > 500 µM throughout.

As to `COc1ccc2c(c1OC)C(=O)c1c(cc(C)c(O)c1OC)C2=O` [No. 4, 1,7,8-methoxyl-2-hydroxyl-3-methyl-anthraquinone], the IC50 was 420 µM in the series with HepaRG cells (setting [7]), 192 µM in the series with HepaRG cells (setting [8]), 332 µM in the series with HK-2 cells [3] (setting [9]) and 37.5 µM with HK-2 cells [3] (setting [10]).

Consider `O=C1c2ccccc2C(=O)c2ccccc21` [No. 17, 9,10-Anthracenedione], for which, in series [1], the half-maximal inhibitory concentration (IC50) at 24 h came out at 93.4 µM and half-maximal inhibition (IC50 at 48 h) required 84.4 µM. Also, in series [2], the IC50 at 24 h is > 500 µM and the IC50 at 48 h is 138 µM.

In turn, `CC(C)[C@]12O[C@H]1[C@@H]1O[C@]13[C@]1(O[C@H]1C[C@H]1C4=C(CC[C@@]13C)C(=O)OC4)[C@@H]2O` [Triptolide, reference compound] gave a viability at 25 μmol/L in series [1] (HepaRG cells co-cultured with HK-2 cells in IdMOC plates) of 50.5 ± 5.68%. This molecule also showed a viability at 10 μmol/L in series [2] (HK-2 cells co-cultured with HepaRG cells in IdMOC plates) of 43.6 ± 2.26%.

As for `O=C(O)c1cc(O)c2c(c1)C(=O)c1cccc(O[C@@H]3O[C@H](CO)[C@@H](O)[C@H](O)[C@H]3O)c1C2=O` [No. 15, Rhein-8-O-β-D-glucoside], the half-maximal inhibitory concentration (IC50) in the series with HepaRG cells (setting [7]) was > 500 µM; with HepaRG cells (setting [8]), 208 µM; in the series on HK-2 cells [3] (setting [9]), > 500 µM; with HK-2 cells [3] (setting [10]), 108 µM.

As for `COc1cc2c(c(OC)c1OC)C(=O)c1c(cc(C)c(O)c1OC)C2=O` [No. 1, Chryso-obtusin], in series [1], the 50% inhibitory concentration (IC50) at 24 h amounted to 71.9 µM and the 50% inhibitory concentration (IC50) at 48 h came out at 388 µM. Besides, in series [2], the IC50 at 24 h was 53 µM and it took 33.6 µM to reach half-maximal inhibition (IC50 at 48 h).

As for `COc1c(O[C@@H]2O[C@H](CO)[C@@H](O)[C@H](O)[C@H]2O)cc2c(c1O)C(=O)c1c(cc(C)c(O)c1OC)C2=O` [No. 20, Glucoaurantio-obtusin], the IC50 was 154 µM in the series on HepaRG cells (setting [7]) and > 500 µM in the series on HK-2 cells [3] (setting [9]).

For the molecule `COc1c(O)c(C)cc2c1C(=O)c1c(cc(O)c(O)c1O)C2=O` [No. 6, 1,2,3,7-tetrahydroxy-8-methoxy-6-methyl-anthraquinone], the 50% inhibitory concentration (IC50) at 24 h in series [1] and in series [2] was > 500 µM each time. Also, the 50% inhibitory concentration (IC50) at 48 h in series [1] is 209 µM; in series [2] it was 283 µM.

In the case of `COc1c(O)c(C)cc2c1C(=O)c1c(O)cccc1C2=O` [No. 3, Obtusifoline], in series [1], the midpoint of inhibition, the IC50 at 24 h, lay at 117 µM and the IC50 at 48 h is 35 µM. Moreover, in series [2], the IC50 at 24 h worked out at 310 µM and half-maximal inhibition (IC50 at 48 h) was put at 389 µM.

As to `O=C(O)c1cc(O)c2c(c1)C(=O)c1cccc(O)c1C2=O` [No. 11, Rhein], the IC50 at 24 h in series [1] is 307 µM; in series [2] it was 229 µM. Also, the IC50 at 48 h in series [1] stood at 36.1 µM; in series [2], 44.1 µM. The “effect on viability of HepaRG cells (in words)” value with HepaRG cells is reported as “decreased the viability of HepaRG cells”. Also, in series [4], the “both hepatotoxicity and nephrotoxicity (in words)” value was “both hepatotoxicity and nephrotoxicity”. The “effect on viability of HK-2 cells (in words)” value in the series on HK-2 cells [3] (per Table 3) is reported as “reduced the viability of HK-2 cells”.

On to “2-O-β-D-Glucoside-9-dehydroxyeurotinone [No. 22]”, for which the concentration for half-maximal inhibition (IC50) in the series on HepaRG cells (setting [7]), in the series on HepaRG cells (setting [8]), in the series with HK-2 cells [3] (setting [9]) and in the series with HK-2 cells [3] (setting [10]) was > 500 µM throughout.

The values above are taken from publication PMC8320615 (Current Research in Toxicology, 2021).
